{"source": "ChEMBL document CHEMBL3425511", "about": "(J Med Chem, 2015)", "key": {"[1]": {"test": "Metabolic stability in rat liver microsomes assessed as compound remaining after 10 mins", "assay_type": "ADME", "conditions": "liver microsomes, read-out: Stability", "summary_of_the_method": "(§1)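 Compound incubated 10 min with liver microsomes of the stated species; amount of parent remaining reported as percent.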"}, "[2]": {"target": "T1, Transient receptor potential cation channel subfamily V member 2 (Homo sapiens) (UniProt Q9Y5S1)", "T1 sequence (whole entry)": "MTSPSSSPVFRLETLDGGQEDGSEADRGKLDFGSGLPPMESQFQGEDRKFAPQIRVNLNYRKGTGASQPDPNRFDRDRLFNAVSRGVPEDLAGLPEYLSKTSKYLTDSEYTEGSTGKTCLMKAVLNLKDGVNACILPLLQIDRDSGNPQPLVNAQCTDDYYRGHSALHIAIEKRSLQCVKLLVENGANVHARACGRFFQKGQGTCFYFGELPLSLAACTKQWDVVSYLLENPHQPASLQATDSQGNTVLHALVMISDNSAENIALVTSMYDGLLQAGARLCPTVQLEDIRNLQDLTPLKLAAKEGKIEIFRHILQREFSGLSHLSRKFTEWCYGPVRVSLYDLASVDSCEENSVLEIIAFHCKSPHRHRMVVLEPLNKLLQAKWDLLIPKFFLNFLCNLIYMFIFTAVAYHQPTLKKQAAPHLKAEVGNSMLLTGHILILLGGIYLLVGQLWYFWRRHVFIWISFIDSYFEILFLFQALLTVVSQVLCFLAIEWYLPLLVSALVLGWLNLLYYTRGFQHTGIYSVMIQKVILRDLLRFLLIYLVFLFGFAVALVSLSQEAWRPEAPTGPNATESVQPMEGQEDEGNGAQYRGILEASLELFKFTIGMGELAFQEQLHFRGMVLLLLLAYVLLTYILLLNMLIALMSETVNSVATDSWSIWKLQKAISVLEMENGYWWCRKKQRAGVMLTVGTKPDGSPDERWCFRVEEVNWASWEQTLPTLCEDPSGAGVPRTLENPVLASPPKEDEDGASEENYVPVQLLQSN", "test": "Effect on TRPV2 (unknown origin)"}, "[3]": {"test_system": "Rattus norvegicus", "test": "Reversal of carrageenan-induced thermal hypersensitivity in po dosed Sprague-Dawley rat assessed as plasma concentration required to reach ED50 measured at 100 mins", "assay_type": "functional", "summary_of_the_method": "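Rats dosed orally 100 min before radiant-heat testing. For CFA, plasma taken right after behavioural testing; for carrageenan, taken from a separate group dosed identically. Blood collected on lithium heparin and centrifuged, plasma stored at −80 °C. Plasma levels matching ED50 and ED80 (EC50/EC80) computed from the dose−response data.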"}, "[4]": {"test": "Metabolic stability in dog liver microsomes assessed as compound remaining after 10 mins", "assay_type": "ADME, Canis lupus familiaris", "conditions": "read-out: Stability", "summary_of_the_method": "as §1"}, "[5]": {"test": "Volume of distribution at steady state in dog at 2 mg/kg, iv", "assay_type": "ADME, organism-based, Canis lupus familiaris", "design": "dose 2 mg/kg, route intravenous", "conditions": "in vivo, read-out: Vdss", "summary_of_the_method": "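Intravenous dosing at 2 mg/kg as a solution of the sodium salt in 20% HPβCD, n = 4 animals per group. Vss derived from the plasma pharmacokinetic profile.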"}, "[6]": {"target": "Cytochrome P450 2D6 (Homo sapiens, UniProt P10635)", "sequence (P10635 whole entry)": "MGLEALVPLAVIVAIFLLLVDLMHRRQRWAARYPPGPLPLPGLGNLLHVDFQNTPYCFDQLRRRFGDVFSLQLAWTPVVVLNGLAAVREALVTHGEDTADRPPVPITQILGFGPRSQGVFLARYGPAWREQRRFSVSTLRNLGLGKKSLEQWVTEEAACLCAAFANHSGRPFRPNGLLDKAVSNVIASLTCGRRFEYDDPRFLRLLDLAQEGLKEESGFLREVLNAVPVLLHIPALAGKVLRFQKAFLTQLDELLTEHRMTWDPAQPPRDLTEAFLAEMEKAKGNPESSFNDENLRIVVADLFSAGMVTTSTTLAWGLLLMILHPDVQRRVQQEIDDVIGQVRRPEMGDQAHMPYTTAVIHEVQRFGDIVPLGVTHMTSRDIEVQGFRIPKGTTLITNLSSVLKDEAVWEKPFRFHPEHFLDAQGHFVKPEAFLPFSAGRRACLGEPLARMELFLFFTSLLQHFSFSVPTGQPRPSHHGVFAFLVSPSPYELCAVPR", "test": "Inhibition of CYP2D6 in human liver microsomes", "assay_type": "ADME"}, "[7]": {"test_system": "Cavia porcellus", "test": "Toxicity in guinea pig assessed as induction of hemodynamic/electrocardiographic effect at 10 mg/kg, iv", "assay_type": "organism-based", "design": "dose 10 mg/kg, route intravenous", "conditions": "in vivo", "summary_of_the_method": "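Anesthetized guinea pigs dosed intravenously to a cumulative 10 mg/kg; hemodynamic and electrocardiographic parameters monitored.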"}}, "note": "The source made the active and inactive calls. The calls are words filed in the database; no cut-off is given here.", "data": [{"smiles": "CC(C)(O)c1ccccc1-c1ccc2[nH]c(/C=C/c3ccc(C(F)(F)F)cc3)nc2c1", "values": [{"measurement": "remaining at 10 min", "setting": "[1]", "value": 93, "unit": "%"}, {"measurement": "Activity", "setting": "[2]", "value": "inactive"}, {"measurement": "Activity", "setting": "[3]", "value": 3.8, "unit": "ng/mL"}, {"measurement": "remaining at 10 min", "setting": "[4]", "value": 36, "unit": "%"}, {"measurement": "Vd", "setting": "[5]", "value": 2.7, "unit": "L/kg"}, {"measurement": "IC50", "setting": "[6]", "value": "> 25", "unit": "µM"}, {"measurement": "Activity", "setting": "[7]", "value": "Non-toxic"}]}]}
